The first assay addresses T1, Type-1 angiotensin II receptor (Oryctolagus cuniculus, UniProt P34976).
T1 sequence (P34976 whole entry): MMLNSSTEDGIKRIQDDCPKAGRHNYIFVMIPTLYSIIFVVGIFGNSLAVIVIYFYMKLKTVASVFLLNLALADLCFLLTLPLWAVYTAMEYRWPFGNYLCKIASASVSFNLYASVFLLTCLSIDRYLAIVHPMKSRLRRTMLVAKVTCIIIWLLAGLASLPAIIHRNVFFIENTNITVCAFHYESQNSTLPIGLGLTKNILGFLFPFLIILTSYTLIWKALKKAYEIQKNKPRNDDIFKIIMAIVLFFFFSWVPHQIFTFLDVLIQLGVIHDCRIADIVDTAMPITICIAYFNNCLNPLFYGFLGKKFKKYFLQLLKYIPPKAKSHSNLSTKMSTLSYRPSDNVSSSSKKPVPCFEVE
Briefly: Antagonist activity at angiotensin 2 receptor type 1 in New Zealand White rabbit descending thoracic aorta rings assessed as inhibition of angiotensin 2-induced contraction preincubated for 30 mins prior angiotensin 2 challenge. Type of assay: functional, tissue-based. In a few lines: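 Aortic rings held at 2 g resting tension and equilibrated 60 min with repeated washing in Krebs bicarbonate solution. Responsiveness was checked with AngII, then a control cumulative AngII concentration–contractile response curve was run. After washout, test substance was incubated 30 min and a second AngII curve obtained.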
Consider `CCCCc1nc(C)c(CC(=S)N(CC)CC)c(=O)n1Cc1ccc(-c2ccccc2-c2nnn[nH]2)cc1`, for which the IC50 was determined as 1.31 nM.

Take `CCCc1nc(C)c(CC(=O)O)c(=O)n1Cc1ccc(-c2ccccc2-c2nnn[nH]2)cc1`: the IC50 is 27.1 nM.

Target in the next assay: not listed separately
Briefly: Displacement of [125I]angiotensin 2 from angiotensin 2 receptor type 1 in Sprague-Dawley rat adrenal cortex membranes after 60 mins by gamma counting. Type of assay: cell membranes, Membrane. In a few lines: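 Adrenal cortex membranes came from male Sprague–Dawley rats (200–250 g); the pellet was taken by differential centrifugation up to 100,000 g. Membranes (60–70 µg protein/assay) were suspended in 50 mM Tris–HCl, 10 mM MgCl2, 0.25% BSA, pH 7.4, with [125I]AngII (0.05 nM) and test compound (3×10^-12 to 10^-6 M, DMSO). Incubation ran 60 min at 25 °C and ended by GF/B filtration. IC50 is 50% inhibition of binding.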
Molecule `CCCCc1nc(C)c(CCC(=O)N2CCC[C@H]2C(=O)OC)c(=O)n1Cc1ccc(-c2ccccc2-c2nnn[nH]2)cc1` gave a concentration for half-maximal inhibition (IC50) of 58.5 nM.

`CCCCc1nc(C)c(CCC(=O)N2CCSCC2)c(=O)n1Cc1ccc(-c2ccccc2-c2nnn[nH]2)cc1` yielded an IC50 of 28 nM.

The molecule `CCCCc1nc(C)c(CC(=O)N2CCOCC2)c(=O)n1Cc1ccc(-c2ccccc2-c2nnn[nH]2)cc1` showed a concentration for half-maximal inhibition (IC50) of 23 nM.

The molecule `CCCCc1nc(C)c(CC(=O)N2CCC[C@H]2C(=O)OC)c(=O)n1Cc1ccc(-c2ccccc2-c2nnn[nH]2)cc1` showed a half-inhibitory concentration (IC50) of 59.3 nM.

In turn, `CCCCc1nc(C)c(CCC(=O)N2CCCCC2)c(=O)n1Cc1ccc(-c2ccccc2-c2nnn[nH]2)cc1` returned an IC50 of 64.7 nM.

The molecule `CCCCc1nc(Cl)c(CO)n1Cc1ccc(-c2ccccc2-c2nnn[nH]2)cc1` [LOSARTAN] showed an IC50 of 80 nM.

On to `CCCCc1nc(C)c(CC(=O)N2CCSCC2)c(=O)n1Cc1ccc(-c2ccccc2-c2nnn[nH]2)cc1`, for which the IC50 came to 9 nM.

`CCCCc1nc(C)c(CC(=S)N(CC)CC)c(=O)n1Cc1ccc(-c2ccccc2-c2nnn[nH]2)cc1` returned an IC50 of 6.27 nM.

`CCCCc1nc(C)c(CC(=O)OCC)c(=O)n1Cc1ccc(-c2ccccc2-c2nnn[nH]2)cc1` gave an IC50 of 66.2 nM.

Consider `CCCCc1nc(C)c(CC(=O)N2CCC[C@H]2C(N)=O)c(=O)n1Cc1ccc(-c2ccccc2-c2nnn[nH]2)cc1`, for which the IC50 is 17 nM.

`CCCCc1nc(C)c(CCC(=O)N2CCOCC2)c(=O)n1Cc1ccc(-c2ccccc2-c2nnn[nH]2)cc1` yielded an IC50 of 60 nM.

The molecule `CCCCc1nc(C)c(CCC(=O)N2CCCC2)c(=O)n1Cc1ccc(-c2ccccc2-c2nnn[nH]2)cc1` returned a 50% inhibitory concentration (IC50) of 70.5 nM.

In turn, `CCCCc1nc(C)c(CC(=O)N2CCN(C)CC2)c(=O)n1Cc1ccc(-c2ccccc2-c2nnn[nH]2)cc1` came in with an IC50 of 19 nM.

The test system of another assay is Rattus norvegicus. Nature of the assay: Antihypertensive activity in iv dosed pithed rat model assessed as inhibition of angiotensin 2-induced pressor response by gould pressure transducer-coupled grass polygraphy. Type of assay: functional. The gist of the method:
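Pithed rats had blood pressure recorded by an arterial catheter to a pressure transducer/polygraph. After about 60 min of stabilization, AngII (100 ng/kg iv) was given three times at 15 min intervals to set a basal pressor response. Compound was then given iv, followed by AngII 100 ng/kg iv. ED50 for 50% inhibition of maximal pressor response came from the dose–pressure curve.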
As to `CCCCc1nc(C)c(CCC(=O)N2CCC[C@H]2C(=O)OC)c(=O)n1Cc1ccc(-c2ccccc2-c2nnn[nH]2)cc1`, the ED50 was 0.063 mg/kg.

`CCCCc1nc(C)c(CCC(=O)N2CCSCC2)c(=O)n1Cc1ccc(-c2ccccc2-c2nnn[nH]2)cc1`: the ED50 worked out at 0.204 mg/kg.

Consider `CCCCc1nc(C)c(CC(=O)N2CCOCC2)c(=O)n1Cc1ccc(-c2ccccc2-c2nnn[nH]2)cc1`, for which the ED50 is 0.018 mg/kg.

For the molecule `CCCCc1nc(C)c(CC(=O)N2CCC[C@H]2C(=O)OC)c(=O)n1Cc1ccc(-c2ccccc2-c2nnn[nH]2)cc1`, the ED50 came out at 0.043 mg/kg.

As to `CCCCc1nc(C)c(CCC(=O)N2CCCCC2)c(=O)n1Cc1ccc(-c2ccccc2-c2nnn[nH]2)cc1`, the ED50 came out at 0.164 mg/kg.

`CCCCc1nc(Cl)c(CO)n1Cc1ccc(-c2ccccc2-c2nnn[nH]2)cc1` [LOSARTAN]: the ED50 stood at 0.336 mg/kg.

`CCCCc1nc(C)c(CC(=O)N2CCSCC2)c(=O)n1Cc1ccc(-c2ccccc2-c2nnn[nH]2)cc1`: the ED50 is 0.038 mg/kg.

For `CCCCc1nc(C)c(CC(=S)N(CC)CC)c(=O)n1Cc1ccc(-c2ccccc2-c2nnn[nH]2)cc1`, the ED50 came to 0.023 mg/kg.

As for `CCCCc1nc(C)c(CC(=O)OCC)c(=O)n1Cc1ccc(-c2ccccc2-c2nnn[nH]2)cc1`, the ED50 is 0.108 mg/kg.

As for `CCCCc1nc(C)c(CC(=O)N2CCC[C@H]2C(N)=O)c(=O)n1Cc1ccc(-c2ccccc2-c2nnn[nH]2)cc1`, the ED50 came to 0.023 mg/kg.

In the case of `CCCCc1nc(C)c(CCC(=O)N2CCOCC2)c(=O)n1Cc1ccc(-c2ccccc2-c2nnn[nH]2)cc1`, the ED50 stood at 0.143 mg/kg.

Regarding `CCCCc1nc(C)c(CCC(=O)N2CCCC2)c(=O)n1Cc1ccc(-c2ccccc2-c2nnn[nH]2)cc1`, the ED50 was 0.206 mg/kg.

The test system of another assay is Rattus norvegicus. Nature of the assay: Ratio of losartan ED50 to compound ED50 for antihypertensive activity in iv dosed pithed rat model assessed as inhibition of angiotensin 2-induced pressor response. The format is functional.
For `CCCCc1nc(C)c(CC(=O)N2CCOCC2)c(=O)n1Cc1ccc(-c2ccccc2-c2nnn[nH]2)cc1`, the “Ratio ED50” value is 19.

These data come from ChEMBL document CHEMBL1949566 (Bioorg Med Chem Lett, 2012).
